Laboratory results published in ChEMBL document CHEMBL1129753, “N-terminus urea-substituted chemotactic peptides: new potent agonists and antagonists toward the neutrophil fMLF receptor” (J Med Chem, 1996).

Key:
fMet-Leu-Phe receptor [1] = target: T1, fMet-Leu-Phe receptor (Homo sapiens, UniProt P21462); experiment: Binding affinity towards fMLF receptor using human neutrophils
T1 sequence (P21462 whole entry): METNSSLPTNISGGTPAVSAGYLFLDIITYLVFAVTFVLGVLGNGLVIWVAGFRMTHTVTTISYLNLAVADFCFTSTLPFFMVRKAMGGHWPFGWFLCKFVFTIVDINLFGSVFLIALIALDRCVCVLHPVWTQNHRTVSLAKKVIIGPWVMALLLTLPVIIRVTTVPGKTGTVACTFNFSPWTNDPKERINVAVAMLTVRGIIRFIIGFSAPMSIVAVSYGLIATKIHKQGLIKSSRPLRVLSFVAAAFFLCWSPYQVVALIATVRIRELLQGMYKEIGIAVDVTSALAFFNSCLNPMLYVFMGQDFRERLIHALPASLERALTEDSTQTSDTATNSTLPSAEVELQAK
In short: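 Competition binding on human neutrophils: the peptide displaces tritiated fMLF from the fMLF receptor. Values are mean ± SE of 2–3 independent experiments.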

fMet-Leu-Phe receptor [2] = target: T1, fMet-Leu-Phe receptor; experiment: Antagonistic activity was determined by measuring the ability to inhibit superoxide production (stimulated by fMLF) using human neutrophils; format: functional
In short: (§1)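 Human neutrophils stimulated with fMLF, with the peptide present. Antagonism is the inhibition of fMLF-driven superoxide production, read as cytochrome C reduction. Values are mean ± SE of 2–3 independent experiments.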

fMet-Leu-Phe receptor [3] = target: T1, fMet-Leu-Phe receptor; experiment: Agonistic activity was determined by measuring the ability to induce superoxide production(as measured by reduction of cytochrome C) using human neutrophils; NA= No activity at 30 uM; format: functional
In short: (§2)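 Human neutrophils; agonist read-out is superoxide generation induced by the peptide, followed as cytochrome C reduction. Values are mean ± SE of 2–3 independent experiments.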

fMet-Leu-Phe receptor [4] = target: T1, fMet-Leu-Phe receptor; experiment: Agonistic activity was determined by measuring the ability to induce superoxide production(as measured by reduction of cytochrome C) using human neutrophils; format: functional; in short: as §2
[5] = Agonistic activity was determined by measuring the compound's ability to induce superoxide production(as measured by reduction of cytochrome C) using human neutrophils; format: functional; in short: as §2
Homo sapiens [6] = species: Homo sapiens; experiment: Antagonistic activity was determined by measuring the compound's ability to inhibit superoxide production (stimulated by fMLF) using human neutrophils; NA= No activity at 30 uM; format: functional, organism-based; in short: as §1
Homo sapiens [7] = species: Homo sapiens; experiment: Agonistic activity was determined by measuring the compound's ability to induce superoxide production(as measured by reduction of cytochrome C) using human neutrophils; NA= No activity at 30 uM.; format: functional, organism-based; in short: as §2

SMILES	IC50 (fMet-Leu-Phe receptor [1]) [nM]	IC50 (fMet-Leu-Phe receptor [2]) [nM]	EC50 (fMet-Leu-Phe receptor [3])	EC50 (fMet-Leu-Phe receptor [4]) [nM]	EC50 [5] [nM]	IC50 (Homo sapiens [6])	EC50 (Homo sapiens [7])
CCCNC(=O)N[C@@H](CCSC)C(=O)N[C@@H](CC(C)C)C(=O)N[C@@H](Cc1ccccc1)C(=O)O	2000	3000	Not Active				
CSCC[C@H](NC(=O)NCC(C)C)C(=O)N[C@@H](CC(C)C)C(=O)N[C@@H](Cc1ccccc1)C(=O)O	1000	4000	Not Active				
CSCC[C@H](NC(=O)NC(C)(C)C)C(=O)N[C@@H](CC(C)C)C(=O)N[C@@H](Cc1ccccc1)C(=O)O	3000	2000	Not Active				
CC(C)C[C@@H](NC(=O)[C@H](Cc1ccccc1)NC(=O)[C@@H](CC(C)C)NC(=O)[C@H](Cc1ccccc1)NC(N)=O)C(=O)N[C@@H](Cc1ccccc1)C(=O)O	800	100					Not Active
CSCC[C@H](NC(=O)NC12CC3CC(CC(C3)C1)C2)C(=O)N[C@@H](CC(C)C)C(=O)N[C@@H](Cc1ccccc1)C(=O)O	900	2000					
CSCC[C@H](NC(=O)NC(C)C)C(=O)N[C@@H](CC(C)C)C(=O)N[C@@H](Cc1ccccc1)C(=O)O	2000	5000					
CNC(=O)N[C@@H](CCSC)C(=O)N[C@@H](CC(C)C)C(=O)N[C@@H](Cc1ccccc1)C(=O)O	3000	2000	Not Active				
CCNC(=O)N[C@@H](CCSC)C(=O)N[C@@H](CC(C)C)C(=O)N[C@@H](Cc1ccccc1)C(=O)O	1000	3000	Not Active				
CSCC[C@H](NC(=O)NCc1ccccc1)C(=O)N[C@@H](CC(C)C)C(=O)N[C@@H](Cc1ccccc1)C(=O)O	800	600					
CSCC[C@H](NC(N)=O)C(=O)N[C@@H](CC(C)C)C(=O)N[C@@H](Cc1ccccc1)C(=O)O	2000			3000			

Now those with a lower IC50 (fMet-Leu-Phe receptor [1]), led by results:

IC50 (fMet-Leu-Phe receptor [1]) [nM]	IC50 (fMet-Leu-Phe receptor [2]) [nM]	EC50 (fMet-Leu-Phe receptor [3])	EC50 (fMet-Leu-Phe receptor [4]) [nM]	EC50 [5] [nM]	IC50 (Homo sapiens [6])	EC50 (Homo sapiens [7])	SMILES
50	500	Not Active					CC(C)C[C@@H](NC(=O)[C@H](Cc1ccccc1)NC(=O)[C@@H](CC(C)C)NC(=O)[C@H](Cc1ccccc1)NC(=O)Nc1ccccc1)C(=O)N[C@@H](Cc1ccccc1)C(=O)O
300			300				CCCCNC(=O)N[C@@H](CCSC)C(=O)N[C@@H](CC(C)C)C(=O)N[C@@H](Cc1ccccc1)C(=O)O
300				400			C=C(C)NC(=O)N[C@@H](CCSC)C(=O)N[C@@H](CC(C)C)C(=O)N[C@@H](Cc1ccccc1)C(=O)O
2			2		Not Active		CSCC[C@H](NC(=O)Nc1ccc(C)cc1)C(=O)N[C@@H](CC(C)C)C(=O)N[C@@H](Cc1ccccc1)C(=O)O
2			1		Not Active		CSCC[C@H](NC(=O)Nc1ccc(Cl)cc1)C(=O)N[C@@H](CC(C)C)C(=O)N[C@@H](Cc1ccccc1)C(=O)O
20	300	Not Active					CC(C)C[C@@H](NC(=O)[C@H](Cc1ccccc1)NC(=O)[C@@H](CC(C)C)NC(=O)[C@H](Cc1ccccc1)NC(=O)NC12CC3CC(CC(C3)C1)C2)C(=O)N[C@@H](Cc1ccccc1)C(=O)O
100	1600		900				CSCC[C@H](NC(=O)Nc1cccc(C)c1)C(=O)N[C@@H](CC(C)C)C(=O)N[C@@H](Cc1ccccc1)C(=O)O
200	500	Not Active					CC(C)C[C@@H](NC(=O)[C@H](Cc1ccccc1)NC(=O)[C@@H](CC(C)C)NC(=O)[C@H](Cc1ccccc1)NC(=O)NC(C)C)C(=O)N[C@@H](Cc1ccccc1)C(=O)O
300	600	Not Active					CCCCNC(=O)N[C@@H](Cc1ccccc1)C(=O)N[C@H](CC(C)C)C(=O)N[C@@H](Cc1ccccc1)C(=O)N[C@H](CC(C)C)C(=O)N[C@@H](Cc1ccccc1)C(=O)O
200	20	Not Active					Cc1cccc(NC(=O)N[C@@H](Cc2ccccc2)C(=O)N[C@H](CC(C)C)C(=O)N[C@@H](Cc2ccccc2)C(=O)N[C@H](CC(C)C)C(=O)N[C@@H](Cc2ccccc2)C(=O)O)c1
30			40		Not Active		CSCC[C@H](NC(=O)Nc1ccccc1)C(=O)N[C@@H](CC(C)C)C(=O)N[C@@H](Cc1ccccc1)C(=O)O
2			1		Not Active		COc1ccc(NC(=O)N[C@@H](CCSC)C(=O)N[C@@H](CC(C)C)C(=O)NC(Cc2ccccc2)C(=O)O)cc1 (stereo not given in full)
